Laboratory results from ChEMBL document CHEMBL2046415, “Double protein knockdown of cIAP1 and CRABP-II using a hybrid molecule consisting of ATRA and IAPs antagonist” (2012).
Activity calls are given as the source filed them. The calls are words filed in the database; no cut-off is given here. Square brackets hold non-standard residues; d marks the D form. Peptide text beside a SMILES is read from it. Dip = N[C@H](C(=O)O)C(c1ccccc1)c1ccccc1; Chg = N[C@H](C(=O)O)C1CCCCC1; NMeA = CN[C@@H](C)C(=O)O

Columns and labels:
HT-1080 [1] = assay: Activation of proteasome in human HT1080 cells expressing FLAG-tagged cIAP1 assessed as induction of cIAP1 protein degradation at 10 uM after 6 hrs by Western blot analysis
HT-1080 [2] = assay: Activation of proteasome in human HT1080 cells expressing FLAG-tagged cIAP1 assessed as induction of CRABP-2 protein degradation at 10 uM after 6 hrs by Western blot analysis
HT-1080 [3] = assay: Induction of cIAP1 protein degradation in human HT1080 cells at 0.1 to 10 uM after 6 hrs by Western blot analysis; assay type: functional, cell-based
IMR-32 [4] = assay: Activation of proteasome in human IMR32 cells assessed as induction of cIAP1 and CRABP-2 protein degradation at 3 to 30 uM after 24 hrs by Western blot analysis
IMR-32 [5] = assay: Induction of apoptosis in human IMR32 cells assessed as activation of caspase 3/7 after 24 hrs relative to control; assay type: functional
Outline: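 IMR-32 cells exposed to compounds for 24 h; caspase 3/7 activity expressed as fold increase over untreated control; values are means of triplicate determinations.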

HT-1080 [6] = assay: Activation of proteasome in human HT1080 cells expressing FLAG-tagged cIAP1 assessed as induction of cIAP1 and CRABP-2 protein degradation at 0.1 to 10 uM after 6 hrs by Western blot analysis
IMR-32 [7] = assay: Antiproliferative activity against human IMR32 cells assessed as reduction of cell number at 30 uM after 24 to 72 hrs; assay type: functional, cell-based
HT-1080 [8] = assay: Activation of proteasome in human HT1080 cells expressing FLAG-tagged cIAP1 assessed as induction of cIAP1 and CRABP-2 protein degradation after 6 hrs by Western blot analysis
[9] = target: T1, Retinoic acid receptor alpha (Homo sapiens) (UniProt P10276); assay: Induction of RARalpha degradation
T1 sequence (whole entry): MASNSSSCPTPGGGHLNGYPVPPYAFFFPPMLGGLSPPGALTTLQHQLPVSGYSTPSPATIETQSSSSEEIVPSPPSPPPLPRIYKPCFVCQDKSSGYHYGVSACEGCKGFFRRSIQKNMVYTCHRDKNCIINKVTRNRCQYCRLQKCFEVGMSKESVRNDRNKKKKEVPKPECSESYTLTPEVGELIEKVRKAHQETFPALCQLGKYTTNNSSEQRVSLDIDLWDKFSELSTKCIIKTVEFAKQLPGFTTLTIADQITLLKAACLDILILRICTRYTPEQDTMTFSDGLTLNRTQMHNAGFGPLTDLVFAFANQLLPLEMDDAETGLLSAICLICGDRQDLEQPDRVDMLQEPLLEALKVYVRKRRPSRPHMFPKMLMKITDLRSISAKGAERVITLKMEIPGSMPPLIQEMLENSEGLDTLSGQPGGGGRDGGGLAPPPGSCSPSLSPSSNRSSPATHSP

HT-1080 [10] = assay: Activation of proteasome in human HT1080 cells expressing FLAG-tagged cIAP1 assessed as induction of cIAP1 and CRABP-2 protein degradation at 10 uM after 6 hrs by Western blot analysis in presence of proteasome inhibitor MG132
Outline: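 Compound exposure 6 h; proteasome inhibitor MG132 (10) added to the culture 30 min before compound; cIAP1 and CRABP-II levels then read by Western blot.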

Row | Structure (SMILES) | Activity (HT-1080 [1]) | Activity (HT-1080 [2]) | Activity (HT-1080 [3]) | Activity (IMR-32 [4]) | fold change (FC) (IMR-32 [5]) | Activity (IMR-32 [7]) | other results
1 | CC1=C(/C=C/C(C)=C/C=C/C(C)=C/C(=O)O)C(C)(C)CCC1 | inactive | inactive | – | – | – | – | –
2 | CN[C@@H](C)C(=O)N[C@H](C(=O)N1CCC[C@H]1C(=O)N[C@H](C(=O)OC)C(c1ccccc1)c1ccccc1)C1CCCCC1 (H-[NMeA][Chg]P[Dip]-OMe) | Active | inactive | Active | – | – | – | –
3 | CC1=C(/C=C/C(C)=C/C=C/C(C)=C/C(=O)O)C(C)(C)CC/C1=N\OCC(=O)NCCOCCOCCNC(=O)[C@H](CC(C)C)NC(=O)[C@@H](O)[C@H](N)Cc1ccccc1 | – | – | – | Active | 1.84 | – | –
4 | COC(=O)[C@H](CC(C)C)NC(=O)[C@@H](O)[C@H](N)Cc1ccccc1 | – | – | Active | – | – | – | –
5 | CC1=C(/C=C/C(C)=C/C=C/C(C)=C/C(=O)O)C(C)(C)CC/C1=N\OCC(=O)NCCOCCOCCOC(=O)[C@H](CC(C)C)NC(=O)[C@@H](O)[C@H](N)Cc1ccccc1 | – | – | – | Active | 3.61 | Active | Activity (HT-1080 [6]): Active
6 | CN[C@@H](C)C(=O)N[C@H](C(=O)N1CCC[C@H]1C(=O)N[C@H](C(=O)NCCOCCOCCNC(=O)CO/N=C1\CCC(C)(C)C(/C=C/C(C)=C/C=C/C(C)=C/C(=O)O)=C1C)C(c1ccccc1)c1ccccc1)C1CCCCC1 | Active | – | – | Active | 4.44 | Active | Activity (HT-1080 [8]): Dose-dependent effect; Activity [9]: inactive; Activity (HT-1080 [10]): inactive
